# From ChEMBL document CHEMBL1122346, “Antihypertensive activity of 6-arylpyrido[2,3-d]pyrimidin-7-amine derivatives. 2. 7-Acyl amide analogues” (J Med Chem, 1983)
# “And” between values parts separate entries of the source, which are not always exact repeats. Equal values may be shown once.
# Legend:
# [1] = pKa value, measured in 67% DMF/water
# [2] = Half-life measured in 0.1 N HCl; Stable; assay type: ADME; settings: buffer
# Outline: (§1)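 Hydrolytic stability was tested at room temperature on solutions of ca. 0.001-0.002%. Media were 0.1 N HCl (pH ~1.5), 50% MeOH/pH 7 phosphate buffer (pH ~8.0), and 50% MeOH/0.05 N aqueous NaOH (pH ~12.2). Changes in the UV spectrum were followed over 2 weeks.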
# [3] = Half-life measured in 1:1 ratio of MeOH and 0.1 N NaOH; assay type: ADME; settings: 1:1 MeOH / 0.1 N NaOH
# Outline: as §1
# [4] = tested on: Rattus norvegicus; experiment: Antihypertensive activity rating in conscious SHR after 2 hr post dose at 50 mg/kg (po); Range 10-20%; assay type: functional
# [5] = organism: Rattus norvegicus; experiment: Maximum percent decrease in blood pressure in SHR ( hour post dose in parentheses); assay type: functional
# [6] = pKa value, measured in 67% of DMF; assay type: physicochemical; settings: 67% DMF
# Outline: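 Dissociation constants were found by potentiometric titration in 67% N,N-dimethylformamide/water.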
# [7] = tested on: Rattus norvegicus; experiment: Antihypertensive activity rating in conscious SHR after 10 hr post dose at 50 mg/kg (po); Range 20-30%; assay type: functional
# [8] = Half-life measured in 1:1 ratio of MeOH and phosphate buffer at pH 7; assay type: ADME; settings: 1:1 MeOH / phosphate buffer
# Outline: as §1
# [9] = tested on: Rattus norvegicus; experiment: Antihypertensive activity rating in conscious SHR after 24-72 hr post dose at 10 mg/kg (po); Range 10-20%; assay type: functional
# [10] = tested on: Rattus norvegicus; experiment: Antihypertensive activity rating in conscious SHR after 2 hr post dose at 10 mg/kg (po); Range 10-20%; assay type: functional
# [11] = Solubility, determined in phosphate buffer at pH 7; assay type: physicochemical
# Outline: (§2)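 Dissolved compound was quantified by UV absorption. For the pH 7 value, the acidic solution was brought to pH 7 to give the unprotonated base, the precipitate was removed, and the supernatant was assayed again by UV.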
# [12] = Solubility, determined in 0.1 N HCl; assay type: physicochemical; settings: read-out: S
# Outline: as §2
# [13] = tested on: Rattus norvegicus; experiment: Antihypertensive activity rating in conscious SHR after 24 h post dose at 10 mg/kg (po); Range 10-20%; assay type: functional
# [14] = tested on: Rattus norvegicus; experiment: Antihypertensive activity rating in conscious SHR after 2 hr post dose at 10 mg/kg (po); Range 20-30%; assay type: functional
# [15] = tested on: Rattus norvegicus; experiment: Antihypertensive activity rating in conscious SHR after 10 hr post dose at 10 mg/kg (po); Range 20-30%; assay type: functional
# [16] = tested on: Rattus norvegicus; experiment: Antihypertensive activity in conscious spontaneously hypertensive rats 2 hr following 50 mg/kg p.o.; No significant reduction.; assay type: functional; settings: route oral
# [17] = tested on: Rattus norvegicus; experiment: Antihypertensive activity rating in conscious SHR after 24 hr post dose at 50 mg/kg (po); 0=No significant reduction; assay type: functional
# [18] = tested on: Rattus norvegicus; experiment: Antihypertensive activity in conscious spontaneously hypertensive rats 10 hr following 50 mg/kg p.o.; No significant reduction.; assay type: functional; settings: route oral
# [19] = tested on: Rattus norvegicus; experiment: Antihypertensive activity rating in conscious SHR after 10 hr post dose at 10 mg/kg (po); 0=No significant reduction; assay type: functional
# [20] = tested on: Rattus norvegicus; experiment: Antihypertensive activity rating in conscious SHR after 2 hr post dose at 50 mg/kg (po); Range 20-30%; assay type: functional
# [21] = tested on: Rattus norvegicus; experiment: Antihypertensive activity rating in conscious SHR after 2 hr post dose at 10 mg/kg (po); 0=No significant reduction; assay type: functional
# [22] = tested on: Rattus norvegicus; experiment: Antihypertensive activity rating in conscious SHR after 24 h post dose at 50 mg/kg (po); Range 20-30%; assay type: functional
# [23] = tested on: Rattus norvegicus; experiment: Antihypertensive activity in conscious spontaneously hypertensive rats 10 hr following 50 mg/kg p.o.; Range 10-20%.; assay type: functional; settings: route oral
# [24] = tested on: Rattus norvegicus; experiment: Antihypertensive activity rating in conscious SHR after 10 hr post dose at 10 mg/kg (po); Range 10-20%; assay type: functional
# [25] = tested on: Rattus norvegicus; experiment: Antihypertensive activity rating in conscious SHR after 2 hr post dose at 50 mg/kg (po); assay type: functional
# [26] = tested on: Rattus norvegicus; experiment: Antihypertensive activity rating in conscious SHR after 18 hr post dose at 50 mg/kg (po); assay type: functional
# [27] = Half-life measured in 0.1 N HCl; assay type: ADME
# Outline: as §1
# [28] = tested on: Rattus norvegicus; experiment: Antihypertensive activity rating in conscious SHR after 10 hr post dose at 50 mg/kg (po); assay type: functional
# [29] = tested on: Rattus norvegicus; experiment: Antihypertensive activity rating in conscious SHR after 24 hr post dose at 50 mg/kg (po)v; assay type: functional
# [30] = Half-life measured in 1:1 ratio of MeOH and phosphate buffer at pH 7; Stable; assay type: ADME
# Outline: as §1
# [31] = tested on: Rattus norvegicus; experiment: Antihypertensive activity rating in conscious SHR after 24 hr post dose at 50 mg/kg (po); Range 10-20%; assay type: functional
# [32] = tested on: Rattus norvegicus; experiment: Antihypertensive activity rating in conscious SHR after 24 h post dose at 10 mg/kg (po); 0=No significant reduction; assay type: functional
# [33] = tested on: Rattus norvegicus; experiment: Antihypertensive activity in conscious spontaneously hypertensive rats 24 hr following 50 mg/kg p.o.; No significant reduction.; assay type: functional; settings: route oral
# [34] = tested on: Rattus norvegicus; experiment: Antihypertensive activity rating in conscious SHR after 18 hr post dose at 50 mg/kg (po); Range 20-30%; assay type: functional
smiles,measurement,setting,value
Cc1ncc2cc(-c3c(Cl)cccc3Cl)c(NC(=O)c3cccnc3)nc2n1,pKa,[1],9.8
same,T1/2,[2],Stable
same,half-life,[3],4 h
same,Activity rating,[4],10%
same,Decrease,[5],26%
same,pKa,[6],4.1
same,Activity rating,[7],20%
same,half-life,[8],54 h
same,Activity rating,[9],10%
same,Activity rating,[10],10%
same,solubility,[11],2.63 mg/mL
same,solubility,[12],26.6 mg/mL
Cc1ncc2cc(-c3c(Cl)cccc3Cl)c(NC(=O)c3ccoc3)nc2n1,Activity rating,[13],10%
same,Activity rating,[14],20%
same,Decrease,[5],28%
same,Activity rating,[15],20%
CCO/C(=N\C)Nc1nc2nc(C)ncc2cc1-c1c(Cl)cccc1Cl,Activity rating,[16],0%
same,Decrease,[5],10%
same,Activity rating,[17],0%
same,Activity rating,[18],0%
COCC(=O)Nc1nc2nc(C)ncc2cc1-c1c(Cl)cccc1Cl,Activity rating,[13],10%
same,Activity rating,[19],0%
same,Activity rating,[20],20%
same,Activity rating,[21],0%
same,Decrease,[5],29%
same,Activity rating,[22],20%
same,Activity rating,[7],20%
Cc1ncc2cc(-c3c(Cl)cccc3Cl)c(NC(=O)N(C)C)nc2n1,Activity rating,[4],10%
same,Activity rating,[23],10%
same,Decrease,[5],26%
same,Activity rating,[22],20%
Cc1ncc2cc(-c3c(Cl)cccc3Cl)c(NC(=O)c3ccncc3)nc2n1,Activity rating,[13],10%
same,Decrease,[5],18%
same,Activity rating,[24],10%
same,Activity rating,[10],10%
CC(=O)Nc1nc2nc(C)ncc2cc1-c1c(Cl)cccc1Cl,Activity rating,[14],20%
same,pKa,[1],12.8
same,half-life,[3],< 0.0833 h
same,Decrease,[5],45%
same,pKa,[6],4.1
same,Activity rating,[25],>30%
same,half-life,[8],60 h
same,Activity rating,[15],20%
same,Activity rating,[9],10%
same,Activity rating,[26],>30%
same,half-life,[27],12.5 h
same,solubility,[11],6.05 mg/mL
same,solubility,[12],34.2 mg/mL
same,Activity rating,[28],>30%
CC(=O)Nc1ncc2cc(-c3c(Cl)cccc3Cl)c(NC(C)=O)nc2n1,Activity rating,[16],0%
same,Decrease,[5],32%
same,Activity rating,[7],20%
same,Activity rating,[26],>30%
CC(=O)Nc1nc2ncncc2cc1-c1ccccc1Br,Activity rating,[29],0%
same,Activity rating,[4],10%
same,Activity rating,[23],10%
same,Decrease,[5],19%
COC(=O)Nc1nc2nc(C)ncc2cc1-c1c(Cl)cccc1Cl,T1/2,[30],Stable
same,pKa,[1],11.3
same,T1/2,[2],Stable
same,half-life,[3],6 h
same,Activity rating,[4],10%
same,Decrease,[5],29%
same,pKa,[6],4.2
same,Activity rating,[24],10%
same,Activity rating,[9],10%
same,solubility,[11],0.28 mg/mL
same,Activity rating,[31],10%
same,solubility,[12],14.6 mg/mL
Cc1ncc2cc(-c3c(Cl)cccc3Cl)c(NC(=O)CCl)nc2n1,Decrease,[5],24%
same,Activity rating,[15],20%
same,Activity rating,[10],10%
same,Activity rating,[32],0%
CC(=O)N(C)c1nc2nc(C)ncc2cc1-c1c(Cl)cccc1Cl,Activity rating,[16],0%
same,T1/2,[30],Stable
same,T1/2,[2],Stable
same,half-life,[3],1.6 h
same,pKa,[6],4.2
same,Activity rating,[18],0%
same,Activity rating,[33],0%
CC(=O)/N=c1/c(-c2c(Cl)cccc2Cl)cc2cnc(C)nc2n1C,T1/2,[30],Stable
same,half-life,[3],8.8 h
same,Activity rating,[4],10%
same,Decrease,[5],17%
same,pKa,[6],2.5
same,Activity rating,[18],0%
same,half-life,[27],3.4 h
same,Activity rating,[31],10%
Cc1ncc2cc(-c3c(Cl)cccc3Cl)c(NC=O)nc2n1,Activity rating,[13],10%
same,Activity rating,[20],20%
same,Decrease,[5],33%
same,Activity rating,[24],10%
same,Activity rating,[26],>30%
same,Activity rating,[10],10%
same,Activity rating,[28],>30%
Cc1ncc2cc(-c3c(Cl)cccc3Cl)c(NS(C)(=O)=O)nc2n1,Activity rating,[19],0%
same,Activity rating,[21],0%
same,Activity rating,[4],10%
same,Activity rating,[23],10%
same,Decrease,[5],22%
same,Activity rating,[22],20%
same,Activity rating,[32],0%
Cc1ncc2cc(-c3c(Cl)cccc3Cl)c(NC(=O)CNC(=O)OCc3ccccc3)nc2n1,Activity rating,[19],0%
same,Activity rating,[4],10%
same,Decrease,[5],29%
same,Activity rating,[7],20%
same,Activity rating,[10],10%
same,Activity rating,[31],10%
same,Activity rating,[32],0%
Cc1ncc2cc(-c3c(Cl)cccc3Cl)c(NC(=O)c3ccccn3)nc2n1,Activity rating,[4],10%
same,Decrease,[5],29%
same,Activity rating,[22],20%
same,Activity rating,[7],20%
same,Activity rating,[24],10%
same,Activity rating,[9],10%
NNc1nncc2ccccc12 [HYDRALAZINE],Activity rating,[13],10%
same,Decrease,[5],51% and 27%
same,Activity rating,[15],20%
Cc1ncc2cc(-c3c(Cl)cccc3Cl)c(NC(=O)C(F)(F)F)nc2n1,Activity rating,[20],20%
same,Activity rating,[34],20%
same,Decrease,[5],23%
same,Activity rating,[7],20%
Cc1ncc2cc(-c3c(Cl)cccc3Cl)c(NC(=O)Cc3ccccc3)nc2n1,Activity rating,[4],10%
same,Activity rating,[23],10%
same,Decrease,[5],17%
same,Activity rating,[31],10%
Cc1ncc2cc(-c3c(Cl)cccc3Cl)c(NC(=O)c3ccccc3)nc2n1,Activity rating,[20],20%
same,Decrease,[5],30%
same,Activity rating,[22],20%
same,Activity rating,[7],20%
CNc1nc2nc(C)ncc2cc1-c1c(Cl)cccc1Cl,Activity rating,[34],20%
same,Activity rating,[4],10%
same,Activity rating,[23],10%
same,Decrease,[5],21%
